Measured values of several laboratories.
HTR2B: 5-hydroxytryptamine receptor 2B (HTR2B, Homo sapiens, UniProt P41595)
mraY: mraY (Staphylococcus aureus, UniProt Q2FZ93)

COc1cc2c3c(c1OC)-c1c(OC)ccc(N4CCOCC4)c1CC3N(C)CC2 (stereo not drawn)  inhibition (HTR2B; ligand displacement, radioligand; 10 µM): 80%
CCCCCCC#Cc1cncc(-c2nnc(SCc3cc(C(F)(F)F)cc(C(F)(F)F)c3)n2CCCN)c1  inhibition (mraY; cell-free assay, inhibitor; 250 µM): 53%
COc1cc2c3c(c1OC)-c1c(OC)ccc(NC(C)=O)c1CC3N(C)CC2 (stereo not drawn)  inhibition (HTR2B; ligand displacement, radioligand; 10 µM): 20%
CCCCCCC#Cc1cncc(-c2nnc(SC[C@H]3O[C@@H](n4ccc(=O)[nH]c4=O)[C@H](O)[C@@H]3O)n2CCCN)c1  inhibition (mraY; cell-free assay, inhibitor; 250 µM): 44%
CC[N+]1(C)CCc2cc(OC)c(OC)c3c2C1Cc1cccc(OC)c1-3 (stereo not drawn)  inhibition (HTR2B; ligand displacement, radioligand; 10 µM): 26%
CCCCCCC#Cc1cncc(-c2nnc(SCc3cc([N+](=O)[O-])cc([N+](=O)[O-])c3)n2CCO)c1  inhibition (mraY; cell-free assay, inhibitor; 250 µM): 55%
Cc1cc(F)cc2c(CCC(=O)N[C@@H]3C(=O)NC[C@H]3O)c(-c3ccc(F)cc3)[nH]c12  inhibition (HTR2B; cell-free assay; 10 µM): 10%
NC/C(=C\F)COc1cccc(Cn2c(=S)[nH]c(=O)c3[nH]cnc32)c1  inhibition (B2 bradykinin receptor (BDKRB2, Homo sapiens, UniProt P30411); ligand displacement, radioligand; 10 µM): < 50%
Cc1cc(O)c(-c2ccc([C@@H](C)CN(C)C)cc2)c2c1[nH]c(=O)c1sccc12  inhibition (Acylglycerol kinase, mitochondrial (Homo sapiens, UniProt Q53H12); enzyme activity, inhibitor; 0.1 µM, lysate): 1.28%
COc1cc2c3c(c1OC)-c1c(OC)ccc(-c4ccc(C#N)cc4)c1CC3N(C)CC2 (stereo not drawn)  inhibition (5-hydroxytryptamine receptor 2C (HTR2C, Homo sapiens, UniProt P28335); ligand displacement, radioligand; 10 µM): 24%
CCN1/C(=C/C(C)=O)Sc2ccc(F)cc21  inhibition (Gastrin/cholecystokinin type B receptor (CCKBR, Homo sapiens, UniProt P32239); ligand displacement, radioligand; 10 µM): 1.43%
CCCCCCC#Cc1cncc(-c2nnc(SCc3ccc(Cl)cc3)n2CCO)c1  inhibition (mraY; cell-free assay, inhibitor; 250 µM): 0%
